Most compounds without a hit are left out; they make up all but 1.5% or so of the library.
Apaf1 inhib = inhibitors of human Apaf-1 apoptosome, primary screen, biochemical, DEVD-Rh110 fluorescence, uHTS; Apoptotic protease-activating factor 1 (Homo sapiens), O14727; reconstituted apoptosome caspase-3 activity; inhibition, % at 20 µM; 0.71% of 330,000 active; AID 489030, 2010; active means inhibition of at least 40% at 20 µM;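 further: plate controls were DMSO wells for no effect and DEVD-CHO caspase inhibitor wells for full effect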
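Material: reconstituted apoptosome with Apaf-1, cytochrome c, caspase-9, procaspase-3, dATP; medium: pH 7.5 Hepes buffer with CHAPS, BSA, DTT; also added: cytochrome c and DEVD-Rh110 substrate; timing: 30 min plus 50 min, RT; signal: Rh110 fluorescence intensity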
PREPL inhibitor = PREPL enzyme inhibitors, primary screen, biochemical, fluorescence polarization; recombinant PREPL, fluorescence polarization activity-based probe; inhibition, % at 5.96 µM; Prolyl endopeptidase-like (Homo sapiens), Q4J6C6; 0.68% of 320,000 active; in the data active means inhibition above about 43%;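 further: 0% = enzyme with DMSO and 100% = wells lacking enzyme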
UCH37 inh = inhibitors of human UCH37 deubiquitinase, primary screen, biochemical, Ub-AMC cleavage, fluorescence | Ubiquitin carboxyl-terminal hydrolase isozyme L5 (Homo sapiens), Q9Y5K5 | purified proteasome/UCH37 | inhibition, % (no concentration beside the values) | 0.33% of 330,000 active | AID 588478, 2011;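 active means mean inhibition over replicate wells above about 20%, limit read from the data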;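 further: 0% = compound-free wells with enzyme and 100% = wells lacking proteasome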
Target sequence (Q9Y5K5 whole entry, looked up): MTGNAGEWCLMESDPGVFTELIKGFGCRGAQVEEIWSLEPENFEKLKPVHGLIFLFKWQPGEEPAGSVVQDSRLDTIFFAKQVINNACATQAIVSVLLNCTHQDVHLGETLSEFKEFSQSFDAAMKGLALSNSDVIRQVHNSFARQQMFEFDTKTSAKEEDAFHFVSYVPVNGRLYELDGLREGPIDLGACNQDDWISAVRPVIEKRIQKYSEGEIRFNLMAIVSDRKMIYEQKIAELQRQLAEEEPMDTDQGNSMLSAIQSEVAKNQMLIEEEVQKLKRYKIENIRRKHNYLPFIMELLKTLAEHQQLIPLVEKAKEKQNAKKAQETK
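system = Proteasome-associated human UCH37 deubiquitinase | amount = 0.15 nM proteasome as dispensed | medium = pH 7.4 Tris-HCl (50 mM) with ovalbumin, ATP-MgCl2, DTT | incubation = 30 min preincubation with enzyme, 25 min cleavage at room temperature | detection = AMC fluorescence 355/460 nm | read-out basis = percent inhibition | controls = no-proteasome and no-compound wells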
UBC13 inh = UBC13 polyubiquitin chain formation inhibitors, primary screen, biochemical, TR-FRET, uHTS; Ubiquitin-conjugating enzyme E2 N (Homo sapiens), P61088; inhibition, % at 20 µM; 0.47% of 330,000 active; in the data active means inhibition above about 45%, passing the limit was not always enough
Target sequence (P61088 whole entry, looked up): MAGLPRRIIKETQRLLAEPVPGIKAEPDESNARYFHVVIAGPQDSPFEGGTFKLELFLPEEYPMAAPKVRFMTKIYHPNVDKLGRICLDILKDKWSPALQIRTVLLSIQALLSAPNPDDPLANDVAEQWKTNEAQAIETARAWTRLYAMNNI
Apaf-1 inh conf2 = Apaf-1 inhibitors, single-dose retest, confirmation, biochemical, fluorescence, DEVD-Rh110, 20 µM. shares compounds with Apaf1 inhib. reconstituted apoptosome, caspase-3 DEVD-Rh110 fluorescence. inhibition, % at 20 µM. 25% of 1,800 active;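 active means mean inhibition of at least 40% at 20 µM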;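 further: plate controls were DMSO wells for no effect and DEVD-CHO caspase inhibitor control wells for full effect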
Rh110 interf inh = Rh110 fluorescence interference by putative Apaf-1 inhibitors, confirmation, artefact control for Apaf-1 inhibitor project, biochemical, 20 µM. activation (fluorescence interference), % at 20 µM. quenched caspase reaction. shares compounds with Apaf1 inhib. 1,800 tested, under 10 active. AID 504615, 2011;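 active means signal rise of 40% or more at 20 µM, treated as a fluorescence artifact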
Fluor interf inh = fluorescence interference of Apaf-1 inhibitor hits, dose response, artefact control for Apaf-1 inhibitor project; AID 588538, 2011; 460 tested, under 10 active; shares compounds with Apaf1 inhib; fluorescence interference counterscreen, Apaf-1 assay format; IC50, µM; call rule not given here
The depositor's hits bear a star; i = inactive; x = no result given.

SMILES	Apaf1 inhib	PREPL inhibitor	UCH37 inh	UBC13 inh	Apaf-1 inh conf2	Rh110 interf inh	others
CCN(Cc1ccccc1)S(=O)(=O)c1ccc(C(=O)N(CCCN(C)C)c2nc3cc(OC)ccc3s2)cc1	40.0*	23.4	6.2	38.6	14.9	12.2
Cc1ccc(S(=O)(=O)N2CCN(C(=O)COC(=O)c3ccc([N+](=O)[O-])o3)CC2)c(C)c1	59.3*	17.9	9.3	-1.4	21.7	7.9
CN1c2cccc3cccc(c23)N(C)C1(C)C	45.5*	13.8	-319.9	-16.6	13.5	-3.7
Cc1cccc2cc(C(c3nnnn3CC3CCCO3)N3CCCc4ccccc43)c(=O)[nH]c12 (stereo not drawn)	30.3	12.5	5.0	-9.2	x	x
CCNC(=S)NN=Cc1ccc(F)cc1	x	x	4.9	x	x	x
Cc1nc(N)sc1C(=O)NN=Cc1ccc([N+](=O)[O-])cc1	x	x	4.5	x	x	x
COc1cc(/C=C2\SC(=Nc3ccc(O)cc3)NC2=O)cc(OC)c1OC	-4.1	12.0	4.2	12.1	x	x
CCOC(=O)c1c(C)c2c(=O)[nH]cnc2n1-c1ccccc1	57.5*	-7.3	1.1	8.4	12.3	-4.6
CC(=NNS(=O)(=O)c1ccc(C)cc1)c1cc2ccccc2oc1=O	x	x	2.6	x	x	x
O=C(NCCCN1CCCCCC1)c1cc2c(=O)oc3ccccc3c2s1	40.5*	29.4	-5.9	36.1	11.4	6.0
COc1ccc(N(CC(=O)NN=Cc2ccc3c(c2)OCO3)S(=O)(=O)c2ccc(NC(C)=O)cc2)cc1	x	x	3.1	x	x	x
OC(CNC1CCCc2ccccc21)COc1ccc2ccccc2c1 (stereo not drawn)	47.2*	-5.7	3.2	23.8	14.7	13.7
COc1cc(NCc2ccccc2)c2ncn(Cc3ccccc3)c2c1	49.5*	19.7	-0.7	6.4	28.5	4.0
CC(C)c1ccc(/C=N/Nc2cc(N3CCOCC3)nc(N3CCOCC3)n2)cc1	62.1*	21.0	x	-7.7	45.8*	10.5	Fluor interf inh=>100
Cc1cc(C)nc(-n2nc(C)cc2NC(=O)CN2CCCC(C)C2)n1 (stereo not drawn)	-1.6	9.3	5.8	-2.3	x	x
Oc1cccc(C=Nc2cccc3ccccc23)c1O	74.0*	28.3	x	-71.3	11.4	4.3
CCOC(=O)NNc1ccccc1	-25.1	1.8	1.6	-3.1	x	x
CCOc1ccc(S(=O)(=O)Nc2cc(SCC(=O)O)c(O)c3ccccc23)cc1	x	x	13.6	x	x	x
CNC[C@@H]1Oc2ccc(NS(=O)(=O)c3ccc(Cl)cc3)cc2C(=O)N([C@H](C)CO)C[C@@H]1C	45.1*	15.4	-1.2	41.8	18.7	17.5
CCN1CCN(C2=C(NS(=O)(=O)c3ccc(Br)cc3)C(=O)c3ccccc3C2=O)CC1	88.2*	26.4	13.1	-101.0	46.5*	1.4	Fluor interf inh=>100
CCOc1cccc(-c2nn(-c3ccccc3)cc2/C=C(/C#N)C(=O)NCCCn2ccnc2)c1	26.1	-10.4	-5.3	14.2	x	x
O=C(ON=C1CCCc2occc21)c1ccccc1	x	x	3.3	x	x	x
CN(C)CCN(C(=O)c1ccc2c(c1)CCCC2)c1nc2cc3c(cc2s1)OCCO3	43.6*	-6.2	7.0	41.0	25.1	9.3
CCOC(=O)N1CCN(C2=C(NS(=O)(=O)c3ccccc3)C(=O)c3ccccc3C2=O)CC1	48.5*	7.6	8.0	-55.2	24.1	0.1
O=C(C[n+]1ccccc1)NN=Cc1cc(Br)cc(Br)c1O	x	x	4.3	x	x	x
SMILES	Apaf1 inhib	PREPL inhibitor	UCH37 inh	UBC13 inh	Apaf-1 inh conf2	Rh110 interf inh	others
Clc1ccc(-c2cn3nc4c(nc3n2)CCCC4)cc1	65.3*	12.0	-135.4	-14.5	53.0*	7.1	Fluor interf inh=>100
CCN1CCCC1CNC(=O)c1cc2c(-c3ccc(Cl)cc3)nn(C)c2s1 (stereo not drawn)	49.2*	-72.0	-229.3	40.7	11.2	12.7
Cc1ccc(NC(=O)CS(=O)CC(=O)Nc2cnc3ccccc3c2)cc1Cl (stereo not drawn)	10.3	-18.0	4.8	28.4	x	x
Oc1c(Br)cc(C=Nc2ccc3nc(-c4ccccc4)[nH]c3c2)c(O)c1Br	64.9*	42.6	-82.3	-18.0	38.4	0.9
COc1cc(OC)c(OC)cc1C=Nn1c(C)nc2ccccc2c1=O	x	x	3.0	x	x	x
Cc1ccc(C(=O)C2=C(O)C(=O)N(CCCN3CCOCC3)C23C(=O)N(C)c2ccccc23)o1 (stereo not drawn)	2.9	-5.5	5.9	-8.5	x	x
CC(=NNC(=O)c1cc(-c2ccccn2)nc2ccccc12)c1cccc([N+](=O)[O-])c1	x	x	1.6	x	x	x
Cc1nn2c(nc(N3CCCCC3)c3ccccc32)c1C=O	6.8	-2.8	-41.8	0.2	x	x
CC(Oc1ccc(Br)cc1)C(=O)NCC(C)(C)N1CCOCC1 (stereo not drawn)	47.4*	14.1	3.3	7.0	34.0	-1.5
O=C(COc1ccc(Cl)cc1Cl)OCC(=O)N1CCCc2ccccc21	19.9	-17.2	3.6	5.5	x	x
COc1cc(OC)cc(-c2sc3ccc(OC)cc3c2-c2ccc(OCCN3CCCCC3)cc2)c1	59.7*	x	-8.5	x	-3.3	9.2
CN1/C(=N\O)c2cccc3cccc1c23	86.2*	11.0	x	0.3	20.0	-0.1
Cc1cccc(/C=N/Nc2cc(N3CCOCC3)nc(N3CCOCC3)n2)c1	67.6*	6.0	x	-5.0	33.4	3.9
CCOC(=O)N1CCC(NC(=O)CN2C(=O)CSc3ncccc32)CC1	62.8*	14.2	-0.3	3.6	7.8	1.5
Oc1cccc(C=NCc2ccccc2)c1O	81.8*	25.1	0.7	-23.2	7.7	-6.4
CN(c1ccc([N+](=O)[O-])cc1C=NNC(=O)COc1ccccc1)C1CCCCC1	x	x	-7.9	x	x	x
Cc1ccc(NC(=S)NN=C2CC3CC=CC23)c(C)c1 (stereo not drawn)	x	x	9.5	x	x	x
O=C(Cn1cncn1)NN=Cc1ccccc1Cl	x	x	1.0	x	x	x
Oc1ccc(/C=N/Nc2cc(N3CCCC3)nc(N3CCCC3)n2)cc1O	59.7*	13.2	x	3.0	88.8*	2.8	Fluor interf inh=>100
O=C1C=C(c2ccc(OC(F)(F)F)cc2)C[C@@H](c2ccc(F)cc2)C1	54.1*	4.1	1.3	-3.1	18.1	0.9
CCOc1ccc(C=NNC(=O)c2c(C)nc3cc(C)ccn23)cc1	x	x	8.0	x	x	x
O=C(NCc1ccccc1)c1ccc(C=NO)nc1	x	x	0.9	x	x	x
Cc1cc(C(=O)NN=Cc2ccc([N+](=O)[O-])cc2)c2ccccc2n1	x	x	3.5	x	x	x

Screening results: PubChem BioAssay, several laboratories
